Data: ChEMBL document CHEMBL5143666, “Insights into the anticancer activity of chiral alkylidene-β-lactams and alkylidene-γ-lactams: Synthesis and biological investigation” (Bioorg Med Chem, 2022)
Activity calls are given as the source filed them. No cut-off for these calls is given here.

Assays:
[1] = system: OE19; experiment: Cytotoxicity against human OE19 cells after 72 hrs by MTT assay; assay type: functional, cell-based; settings: OE19, 72 h
Procedure, shortened: (§1)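 Cells seeded at 1×10^5 per well, attached overnight, then exposed to serial dilutions from 10 mM DMSO stocks (vehicle control 1% DMSO) for 48 or 72 h; triplicate wells. MTT 0.5 mg/mL, 4 h at 37 °C; formazan dissolved in acid isopropanol, absorbance read. IC50 from sigmoidal variable-slope fit of % metabolic activity vs log concentration; ≥2 independent experiments.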

[2] = system: HT-1080; experiment: Cytotoxicity against human HT-1080 cells after 48 hrs by MTT assay; assay type: functional, cell-based; settings: HT-1080, 48 h; procedure, shortened: as §1
[3] = system: A-375; experiment: Cytotoxicity against human A375 cells after 48 hrs by MTT assay; assay type: functional, cell-based; settings: A-375, 48 h; procedure, shortened: as §1
[4] = system: NCI-H1299; experiment: Cytotoxicity against human H1299 cells after 48 hrs by MTT assay; assay type: functional, cell-based; settings: NCI-H1299, 48 h; procedure, shortened: as §1
[5] = system: OE19; experiment: Cytotoxicity against human OE19 cells after 48 hrs by MTT assay; assay type: functional, cell-based; settings: OE19, 48 h; procedure, shortened: as §1
[6] = molecular target: Matrix metalloproteinase-9 (Homo sapiens) (UniProt P14780); experiment: Inhibition of MMP9 in human HT-1080 cells at 10 uM by gelatin zymography; assay type: cell-based
[7] = system: A-375; experiment: Effect on reactive oxygen production in human A375 cells assessed as decrease in peroxide level at 10 uM after 48 hrs by DCFH2-DA staining based spectrophotometry; assay type: functional, cell-based
Procedure, shortened: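 A375 cells (5×10^5) attached overnight, exposed at 5 or 10 μM for 8 or 48 h. Intracellular peroxides measured with 5 μM DCFH2-DA, 45 min at 37 °C in the dark; after washing, fluorescence read at ex 485 / em 528 nm. Mean ± SD of two independent experiments in duplicate.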

[8] = system: A-375; experiment: Induction of apoptosis in human A375 cells assessed as viable cells at 10 uM after 48 hrs by annexin-v and PI staining based flow cytometry analysis (reference value: 93.63 +/- 1.37%); assay type: functional; settings: read-out: Activity
[9] = system: A-375; experiment: Induction of apoptosis in human A375 cells assessed as necrotic cells at 10 uM after 48 hrs by annexin-v and PI staining based flow cytometry analysis (reference value: 1.17 +/- 0.41%); assay type: functional
[10] = system: A-375; experiment: Induction of cell cycle arrest in human A375 assessed as number of cells at S phase at 10 uM after 48 hrs by flow cytometry (reference value: 11.33 +/- 1.86 %)
[11] = system: A-375; experiment: Induction of cell cycle arrest in human A375 assessed as number of cells at G1 phase at 10 uM after 48 hrs by flow cytometry (reference value: 83.5 +/- 1.87 %); assay type: functional
[12] = system: A-375; experiment: Induction of cell cycle arrest in human A375 assessed as number of cells at G2/M phase at 10 uM after 48 hrs by flow cytometry (reference value: 5.17 +/- 0.75 %); assay type: functional
[13] = system: A-375; experiment: Induction of apoptosis in human A375 cells assessed as late apoptotic cells at 10 uM after 48 hrs by annexin-v and PI staining based flow cytometry analysis (reference value: 1.83 +/- 0.41%); assay type: functional
[14] = system: A-375; experiment: Induction of cell cycle arrest in human A375 assessed as number of cells at S phase at 5 uM after 48 hrs by flow cytometry (reference value: 11.33 +/- 1.86 %); assay type: functional
[15] = system: A-375; experiment: Induction of cell cycle arrest in human A375 assessed as number of cells at G2/M phase at 5 uM after 48 hrs by flow cytometry (reference value: 5.17 +/- 0.75 %); assay type: functional
[16] = system: A-375; experiment: Induction of cell cycle arrest in human A375 assessed as number of cells at G1 phase at 5 uM after 48 hrs by flow cytometry (reference value: 83.5 +/- 1.87 %); assay type: functional
[17] = system: A-375; experiment: Induction of apoptosis in human A375 assessed as formation of bleb at 5 to 10 uM after 48 hrs by May-Grunwald- Giemsa staining based optical microscopic analysis; assay type: functional, cell-based; settings: dose 5-10 µM
Procedure, shortened: (§2)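 A375 cells exposed to 5 or 10 μM for 48 h, stained with May-Grünwald Giemsa and examined by optical microscopy at 50x. Representative images taken at random for each condition.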

[18] = system: A-375; experiment: Induction of apoptosis in human A375 assessed as loss of cell integrity at 5 to 10 uM after 48 hrs by May-Grunwald- Giemsa staining based optical microscopic analysis; assay type: functional; settings: dose 5-10 µM; procedure, shortened: as §2

Chain of Matrix metalloproteinase-9 (Homo sapiens) (P14780 whole entry): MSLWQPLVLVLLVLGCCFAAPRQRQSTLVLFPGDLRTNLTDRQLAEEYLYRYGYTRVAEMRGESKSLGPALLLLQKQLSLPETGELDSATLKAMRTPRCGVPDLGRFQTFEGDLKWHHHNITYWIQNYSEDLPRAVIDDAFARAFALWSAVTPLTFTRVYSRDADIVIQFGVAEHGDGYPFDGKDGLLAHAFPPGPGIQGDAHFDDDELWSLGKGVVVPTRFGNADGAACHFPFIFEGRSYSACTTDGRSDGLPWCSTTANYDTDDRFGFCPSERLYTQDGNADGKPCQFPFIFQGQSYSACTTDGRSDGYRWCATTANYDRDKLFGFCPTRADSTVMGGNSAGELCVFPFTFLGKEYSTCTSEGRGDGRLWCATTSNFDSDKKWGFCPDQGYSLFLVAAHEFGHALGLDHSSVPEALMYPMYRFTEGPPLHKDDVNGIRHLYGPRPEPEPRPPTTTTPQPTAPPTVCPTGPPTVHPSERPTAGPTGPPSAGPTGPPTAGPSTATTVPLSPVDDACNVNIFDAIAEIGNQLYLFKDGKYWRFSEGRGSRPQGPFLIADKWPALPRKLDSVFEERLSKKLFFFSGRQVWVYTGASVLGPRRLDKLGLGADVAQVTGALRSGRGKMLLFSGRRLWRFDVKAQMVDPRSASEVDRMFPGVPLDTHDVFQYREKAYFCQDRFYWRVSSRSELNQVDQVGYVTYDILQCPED

SMILES | IC50 [2] [µM] | IC50 [3] [µM] | IC50 [4] [µM] | IC50 [5] [µM] | inhibition [6] | further results
CC1(C)S[C@@H]2/C(=C\C(=O)c3ccc(F)cc3)C(=O)N2[C@H]1C(=O)OC(c1ccccc1)c1ccccc1 | 11.2 | 17.8 | 25.2 | 12.1 | Active | IC50 [1]: 10.7 µM
CC(=O)/C=C1\C[C@H]2SC(C)(C)[C@H](C(=O)OC(c3ccccc3)c3ccccc3)N2C1=O | > 100 | > 100 | > 100 | > 100 |  | 
CC1(C)S[C@@H]2/C(=C\C(=O)c3ccc4ccccc4c3)C(=O)N2[C@H]1C(=O)OC(c1ccccc1)c1ccccc1 |  | 36.5 |  | 19.5 |  | 
CC1(C)S[C@@H]2/C(=C\C(=O)c3ccco3)C(=O)N2[C@H]1C(=O)OC(c1ccccc1)c1ccccc1 | 45.5 | 26 | 61.5 | 54.3 |  | 
COC(=O)/C=C1\C[C@H]2SC(C)(C)[C@H](C(=O)OC(c3ccccc3)c3ccccc3)N2C1=O |  | > 100 |  | 99.7 | 52.9% | 
CCOC(=O)/C=C1/C(=O)N2[C@@H]1SC(C)(C)[C@@H]2C(=O)OC(c1ccccc1)c1ccccc1 | 25.1 | 7 | 15 | 11.2 | Active | IC50 [1]: 5.3 µM; Activity [7]: Active; viability at 10 µM [8]: 63%; Activity [9]: 20.8%; Activity [10]: 25.75%; Activity [11]: 61.65%; Activity [12]: 12.5%; Activity [13]: 11.5%
CC1(C)[C@H](C(=O)OC(c2ccccc2)c2ccccc2)N2C(=O)/C(=C/C(=O)c3ccc([N+](=O)[O-])cc3)[C@H]2S1(=O)=O |  | 76.7 |  | 95.5 |  | 
CC1(C)S[C@@H]2/C(=C\C(=O)c3ccc(C(F)(F)F)cc3)C(=O)N2[C@H]1C(=O)OC(c1ccccc1)c1ccccc1 |  | 26.7 |  | 15.6 |  | 
CC1(C)S[C@@H]2C/C(=C\C(=O)c3ccccc3)C(=O)N2[C@H]1C(=O)OC(c1ccccc1)c1ccccc1 |  | > 100 |  | 73.3 | 61.4% | 
COC(=O)/C=C1/C(=O)N2[C@@H]1SC(C)(C)[C@@H]2C(=O)OC(c1ccccc1)c1ccccc1 |  | 24.6 |  | 20.2 |  | 
CC1(C)S[C@@H]2/C(=C\C(=O)OCc3ccccc3)C(=O)N2[C@H]1C(=O)OC(c1ccccc1)c1ccccc1 | 11.7 | 7.1 | 9.4 | 8.2 | Active | IC50 [1]: 4.6 µM; Activity [7]: Active; Activity [14]: 19.5%; viability at 10 µM [8]: 56.2%; Activity [15]: 8.75%; Activity [9]: 24%; Activity [10]: 29.67%; Activity [16]: 71.25%; Activity [17]: Active; Activity [11]: 58.33%; Activity [18]: Active; Activity [12]: 12%; Activity [13]: 13%
CC1(C)S[C@@H]2/C(=C\C(=O)c3cc(F)cc(F)c3)C(=O)N2[C@H]1C(=O)OC(c1ccccc1)c1ccccc1 |  | 19.1 |  | 17.6 |  | 
CC1(C)[C@H](C(=O)OC(c2ccccc2)c2ccccc2)N2C(=O)/C(=C/C(=O)c3ccccc3)[C@H]2[S+]1[O-] (some centres undefined) | 65.5 | 4.5 | 92.4 | 23.7 |  | viability at 10 µM [8]: 89.2%; Activity [9]: 3%; Activity [13]: 4.17%
CC1(C)S[C@@H]2/C(=C\C(=O)c3ccccc3)C(=O)N2[C@H]1C(=O)OC(c1ccccc1)c1ccccc1 | 21.1 | 22.8 | 39 | 12.8 | Active | IC50 [1]: 8.6 µM
CC1(C)[C@H](C(=O)OC(c2ccccc2)c2ccccc2)N2C(=O)/C(=C/C(=O)c3ccccc3)[C@H]2S1(=O)=O | 19.5 | 17.5 | 50.1 | 53.1 |  | 
CC1(C)S[C@@H]2/C(=C\C(=O)c3ccc(Br)cc3)C(=O)N2[C@H]1C(=O)OC(c1ccccc1)c1ccccc1 |  | 29.7 |  | 13.8 |  | 
CC1(C)S[C@@H]2/C(=C\C(=O)c3cc(C(F)(F)F)cc(C(F)(F)F)c3)C(=O)N2[C@H]1C(=O)OC(c1ccccc1)c1ccccc1 |  | 39.2 |  | 48.5 |  | 
CC1(C)S[C@@H]2/C(=C\C(=O)OC(c3ccccc3)c3ccccc3)C(=O)N2[C@H]1C(=O)OC(c1ccccc1)c1ccccc1 | 15.2 | 9.1 | 22.4 | 21.6 | Active | Activity [7]: Active; viability at 10 µM [8]: 73.5%; Activity [9]: 14.75%; Activity [10]: 15.33%; Activity [11]: 67.67%; Activity [12]: 13%; Activity [13]: 7.75%
CC(=O)/C=C1/C(=O)N2[C@@H]1SC(C)(C)[C@@H]2C(=O)OC(c1ccccc1)c1ccccc1 | 20.8 | 63 | 24.2 | 51.9 |  | 
CC1(C)S[C@@H]2/C(=C\C(=O)c3ccc([N+](=O)[O-])cc3)C(=O)N2[C@H]1C(=O)OC(c1ccccc1)c1ccccc1 |  | 50.3 |  | 44.1 |  | 
CC1(C)S[C@@H]2/C(=C\C(=O)c3ccc(Cl)cc3)C(=O)N2[C@H]1C(=O)OC(c1ccccc1)c1ccccc1 |  | 48.6 |  | 14.6 |  | 
CC1(C)[C@H](C(=O)OC(c2ccccc2)c2ccccc2)N2C(=O)/C(=C/C(=O)c3ccc([N+](=O)[O-])cc3)[C@H]2[S+]1[O-] (some centres undefined) |  | 48.2 |  | 92.4 |  | 
